# Measured values reported in ChEMBL document CHEMBL1926623, “Modification of olivomycin A at the side chain of the aglycon yields the derivative with perspective antitumor characteristics” (Bioorg Med Chem, 2011).
# Key:
# [1] = system: HCT-116; assay: Antiproliferative activity against human HCT116 cells after 72 hrs by MTT assay; assay type: functional, cell-based
# Procedure, shortened: (§1)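 Cells from ATCC grown in DMEM or RPMI-1640 with 5% FCS, 2 mM L-glutamine, and penicillin/streptomycin at 37 °C, 5% CO2. 5 × 10³ log-phase cells per well were exposed to serial dilutions (from 10 mM DMSO stocks; 0.1% DMSO vehicle control), each dose in duplicate, for 72 h. MTT was added for 2 h and absorbance read at 540 nm. IC50 is the 50% viability inhibition versus vehicle. Mean ± SD of 4–5 independent experiments.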
# [2] = system: K562; assay: Antiproliferative activity against human K562 cells after 72 hrs by MTT assay; assay type: functional, cell-based; procedure, shortened: as §1
# [3] = system: Nucleic Acid; assay: Binding affinity to Salmon sperm DNA assessed as increase in fluorescence at 1.34 uM by spectrophotometry; assay type: nucleic-acid assay; settings: Salmonidae
# [4] = system: Nucleic Acid; assay: Binding affinity to Salmon sperm DNA assessed as increase in fluorescence at 1.34 uM by spectrophotometry; settings: Salmonidae
# [5] = system: Nucleic Acid; assay: Binding affinity to Salmon sperm DNA at 1.34 uM by Scatchard plot analysis; assay type: nucleic-acid assay; settings: Salmonidae
# [6] = system: B16; assay: Antitumor activity against mouse B16 cells xenografted in B6D2F1 mouse assessed as tumor growth inhibition at 2 mg/kg, iv administered on days 1,4,7,10,13,16,19 and 22 measured 28 days post tumor challenge; assay type: functional; settings: B16, 672 h, read-out: GI
# Procedure, shortened: (§2)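 B6D2F1 mice, 10 per group, received 10⁶ B16 melanoma cells s.c. into the right flank on day 0. Compound diluted in saline was given iv on days 1, 4, 7, 10, 13 (5 injections) or days 1–22 every third day (8 injections). Controls were left untreated, and mice were sacrificed by day 28. ITG% = (Mc−Mt)/Mc × 100, using calculated tumor weight (a×b×c)/2.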
# [7] = Toxicity in mouse P388 cells xenografted B6D2F1 mouse assessed as mortality at 4 mg/kg, ip administered daily for 5 days; assay type: organism-based; set-up: dose 4 mg/kg, route intraperitoneal; settings: in vivo, read-out: Activity
# Procedure, shortened: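 B6D2F1 mice, 10 per group, were inoculated ip with 10^6 P388 cells on day 0. Drug in 0.1% DMSO, diluted in saline, was given daily for 5 days. Physical condition, body weight, behaviour, nutrition and hair cover were monitored daily. Mortality was scored as drug-related toxicity deaths.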
# [8] = system: P388; assay: Antitumor activity against mouse P388 cells xenografted in B6D2F1 mouse assessed as increase in lifespan at 1 mg/kg, ip administered daily for 5 days relative to untreated control; assay type: functional; settings: route intraperitoneal
# Procedure, shortened: (§3)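 Each group of 10 B6D2F1 mice received 10^6 P388 lymphoma cells ip on day 0. Drug was dissolved in 0.1% DMSO, diluted with saline and given once daily for 5 days; controls were untreated. ILS (%) = (Dt−Dc)/Dc × 100, where Dt and Dc are mean survival times in days for treated and control groups.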
# [9] = system: P388; assay: Antitumor activity against mouse P388 cells xenografted in B6D2F1 mouse assessed as increase in lifespan at 2 mg/kg, ip administered daily for 5 days relative to untreated control; assay type: functional; settings: route intraperitoneal; procedure, shortened: as §3
# [10] = system: B16; assay: Antitumor activity against mouse B16 cells xenografted in B6D2F1 mouse assessed as tumor growth inhibition at 2 mg/kg, iv administered on days 1,4,7,10 and 13 measured 28 days post tumor challenge; assay type: functional; settings: B16, 672 h, read-out: GI; procedure, shortened: as §2
Structure (SMILES),IC50 [1],IC50 [2],further results
CO[C@H]1[C@H](O)C[C@@H](O[C@@H]2C[C@H](Oc3cc(O)c4c(O)c5c(cc4c3)C[C@@H]([C@H](OC)C(N)=O)[C@H](O[C@H]3C[C@H](O[C@H]4C[C@H](O[C@H]6C[C@@](C)(O)[C@@H](OC(=O)C(C)C)[C@H](C)O6)[C@H](O)[C@@H](C)O4)[C@H](O)[C@@H](C)O3)C5=O)O[C@H](C)[C@H]2OC(C)=O)O[C@@H]1C,100 nM,–,–
COC(=O)[C@H](C)NC(=O)[C@@H](OC)[C@@H]1Cc2cc3cc(O[C@H]4C[C@@H](O[C@@H]5C[C@@H](O)[C@H](OC)[C@@H](C)O5)[C@H](OC(C)=O)[C@@H](C)O4)cc(O)c3c(O)c2C(=O)[C@H]1O[C@H]1C[C@H](O[C@H]2C[C@H](O[C@H]3C[C@@](C)(O)[C@@H](OC(=O)C(C)C)[C@H](C)O3)[C@H](O)[C@@H](C)O2)[C@H](O)[C@@H](C)O1,20 nM,63 nM,–
CO[C@H]1[C@H](O)C[C@@H](O[C@@H]2C[C@H](Oc3cc(O)c4c(O)c5c(cc4c3)C[C@@H]([C@H](OC)C(=O)NCCN(C)C)[C@H](O[C@H]3C[C@H](O[C@H]4C[C@H](O[C@H]6C[C@@](C)(O)[C@@H](OC(=O)C(C)C)[C@H](C)O6)[C@H](O)[C@@H](C)O4)[C@H](O)[C@@H](C)O3)C5=O)O[C@H](C)[C@H]2OC(C)=O)O[C@@H]1C,20 nM,47 nM,–
CO[C@H]1[C@H](O)C[C@@H](O[C@@H]2C[C@H](Oc3cc(O)c4c(O)c5c(cc4c3)C[C@@H]([C@H](OC)C(=O)N[C@@H]3[C@@H](O)[C@@H](O)[C@@H](CO)O[C@H]3O)[C@H](O[C@H]3C[C@H](O[C@H]4C[C@H](O[C@H]6C[C@@](C)(O)[C@@H](OC(=O)C(C)C)[C@H](C)O6)[C@H](O)[C@@H](C)O4)[C@H](O)[C@@H](C)O3)C5=O)O[C@H](C)[C@H]2OC(C)=O)O[C@@H]1C,> 12500 nM,2390 nM,–
CO[C@H]1[C@H](O)C[C@@H](O[C@@H]2C[C@H](Oc3cc(O)c4c(O)c5c(cc4c3)C[C@@H]([C@H](OC)C(=O)[C@@H](O)[C@@H](C)O)[C@H](O[C@H]3C[C@H](O[C@H]4C[C@H](O[C@H]6C[C@@](C)(O)[C@@H](OC(=O)C(C)C)[C@H](C)O6)[C@H](O)[C@@H](C)O4)[C@H](O)[C@@H](C)O3)C5=O)O[C@H](C)[C@H]2OC(C)=O)O[C@@H]1C [OLIVOMYCIN A],20 nM,50 nM,inhibition in vivo at 2 mg/kg [6]: 45%; mortality at 120 h [7]: 87%; Activity [8]: 24%; Activity [9]: 35%; inhibition in vivo at 2 mg/kg [10]: 48%
CO[C@H]1[C@H](O)C[C@@H](O[C@@H]2C[C@H](Oc3cc(O)c4c(O)c5c(cc4c3)C[C@@H]([C@H](OC)C(=O)NC3C4CC6CC(C4)CC3C6)[C@H](O[C@H]3C[C@H](O[C@H]4C[C@H](O[C@H]6C[C@@](C)(O)[C@@H](OC(=O)C(C)C)[C@H](C)O6)[C@H](O)[C@@H](C)O4)[C@H](O)[C@@H](C)O3)C5=O)O[C@H](C)[C@H]2OC(C)=O)O[C@@H]1C (some centres undefined),180 nM,–,–

# Second part, led by results:
IC50 [1],IC50 [2],Structure (SMILES),further results
120 nM,–,CNC(=O)[C@@H](OC)[C@@H]1Cc2cc3cc(O[C@H]4C[C@@H](O[C@@H]5C[C@@H](O)[C@H](OC)[C@@H](C)O5)[C@H](OC(C)=O)[C@@H](C)O4)cc(O)c3c(O)c2C(=O)[C@H]1O[C@H]1C[C@H](O[C@H]2C[C@H](O[C@H]3C[C@@](C)(O)[C@@H](OC(=O)C(C)C)[C@H](C)O3)[C@H](O)[C@@H](C)O2)[C@H](O)[C@@H](C)O1,–
278 nM,148 nM,CO[C@H]1[C@H](O)C[C@@H](O[C@@H]2C[C@H](Oc3cc(O)c4c(O)c5c(cc4c3)C[C@@H]([C@H](OC)C(=O)NCc3ccc(F)cc3)[C@H](O[C@H]3C[C@H](O[C@H]4C[C@H](O[C@H]6C[C@@](C)(O)[C@@H](OC(=O)C(C)C)[C@H](C)O6)[C@H](O)[C@@H](C)O4)[C@H](O)[C@@H](C)O3)C5=O)O[C@H](C)[C@H]2OC(C)=O)O[C@@H]1C,–
2000 nM,2200 nM,CO[C@H]1[C@H](O)C[C@@H](O[C@@H]2C[C@H](Oc3cc(O)c4c(O)c5c(cc4c3)C[C@@H]([C@H](OC)C(=O)O)[C@H](O[C@H]3C[C@H](O[C@H]4C[C@H](O[C@H]6C[C@@](C)(O)[C@@H](OC(=O)C(C)C)[C@H](C)O6)[C@H](O)[C@@H](C)O4)[C@H](O)[C@@H](C)O3)C5=O)O[C@H](C)[C@H]2OC(C)=O)O[C@@H]1C [OLIVOMYCIN SA],Activity [3]: Dose-dependent effect; Activity [4]: Dose-dependent effect; K [5]: 2.1 ×10⁴ /M
156 nM,–,CO[C@H]1[C@H](O)C[C@@H](O[C@@H]2C[C@H](Oc3cc(O)c4c(O)c5c(cc4c3)C[C@@H]([C@H](OC)C(=O)NCCCO)[C@H](O[C@H]3C[C@H](O[C@H]4C[C@H](O[C@H]6C[C@@](C)(O)[C@@H](OC(=O)C(C)C)[C@H](C)O6)[C@H](O)[C@@H](C)O4)[C@H](O)[C@@H](C)O3)C5=O)O[C@H](C)[C@H]2OC(C)=O)O[C@@H]1C,–
